Data set [1] has as its system Candida albicans. Nature of the data set: Antimicrobial activity against Candida albicans SC5314 after 24 hrs by serial dilution method. It counts as functional. Particulars: SC5314, 24 h. The method, boiled down:
(§1)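 Broth serial dilution MIC in 96-well plates following NCCLS/CLSI methods. Compounds were dissolved in DMSO and serially diluted in growth medium, with incubation at 35 °C. […] C. parapsilosis 22019 served as the quality-control strain in each assay.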

Data set [2] has as its system Candida albicans. Nature of the data set: Antimicrobial activity against Candida albicans Y0109 after 24 hrs by serial dilution method. The conditions noted are these: Y0109, 24 h. The data set is classed as functional. The gist of the method:
as §1

Data set [3] concerns Candida parapsilosis. Nature of the data set: Antimicrobial activity against Candida parapsilosis 22019 after 24 hrs by serial dilution method. It counts as functional. The conditions noted are these: Lodderomyces parapsilosis, 22019, 24 h. The gist of the method: as §1
Data set [4] has as its system Cryptococcus neoformans. Nature of the data set: Antimicrobial activity against Cryptococcus neoformans 32609 after 72 hrs by serial dilution method. The data set is classed as functional. Particulars: Cryptococcus neoformans, 32609, 72 h. The gist of the method:
as §1

Data set [5] concerns Nakaseomyces glabratus. Nature of the data set: Antimicrobial activity against Candida glabrata 537 after 24 hrs by serial dilution method. The data set is classed as functional. Particulars: Nakaseomyces glabratus, 537, 24 h. The gist of the method: as §1
Data set [6] concerns Aspergillus fumigatus. Nature of the data set: Antimicrobial activity against Aspergillus fumigatus 7544 after 48 hrs by serial dilution method. The data set is classed as functional. Particulars: Aspergillus fumigatus, 7544, 48 h. The gist of the method:
as §1

For data set [7], the system named is Candida albicans. Nature of the data set: Antimicrobial activity against fluconazole-resistant Candida albicans 100 after 24 hrs by serial dilution method. The data set is classed as functional. The conditions noted are these: Candida albicans, 100, 24 h. The method, boiled down: (§2)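 Broth serial-dilution MIC in 96-well plates following NCCLS guidance. Compounds were dissolved in DMSO and serially diluted in growth medium. Clinical isolates came from a hospital collection. […] C. parapsilosis ATCC 22019 served as the quality-control strain in each assay.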

The test system of data set [8] is Candida albicans. Nature of the data set: Antimicrobial activity against fluconazole-resistant Candida albicans 103 after 24 hrs by serial dilution method. The data set is classed as functional. Particulars: Candida albicans, 103, 24 h. The gist of the method:
as §2

In data set [9] the test system is Candida albicans. Nature of the data set: Antimicrobial activity against fluconazole-resistant Candida albicans J18 after 24 hrs by serial dilution method. It counts as functional. Particulars: J18, 24 h. The gist of the method: as §2
In data set [10] the test system is Candida albicans. Nature of the data set: Antimicrobial activity against fluconazole-resistant Candida albicans J28 after 24 hrs by serial dilution method. It counts as functional. Particulars: J28, 24 h. The gist of the method: as §2
Data set [11] relates to Candida albicans. Nature of the data set: Antimicrobial activity against fluconazole-resistant Candida albicans J38 after 24 hrs by serial dilution method. The data set is classed as functional. Particulars: J38, 24 h. The method, boiled down:
as §2

Data set [12] has as its system Candida albicans. Nature of the data set: Ratio of fluconazole MIC to compound MIC for fluconazole-resistant Candida albicans 103 after 24 hrs by serial dilution method. It counts as functional.
In data set [13] the test system is Candida albicans. Nature of the data set: Ratio of fluconazole MIC to compound MIC for fluconazole-resistant Candida albicans 100 after 24 hrs by serial dilution method. It counts as functional.
In data set [14] the test system is Candida albicans. Nature of the data set: Ratio of fluconazole MIC to compound MIC for fluconazole-resistant Candida albicans J18 after 24 hrs by serial dilution method. The data set is classed as functional.
A short description of data set [15]: Aqueous solubility of the compound in hydrochloric acid solution at pH 1.2. It counts as physicochemical. The gist of the method: (§3)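 Excess solid was stirred for 3 h in pH 1.2 hydrochloric acid or pH 7.4 phosphate buffer, then filtered through 0.45 μm. Absorbance at the UV maximum was compared with a methanol standard, C′ = A′C/A, with values reported in mg/mL. Determined at 30 °C; mean ± SD, n = 3.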

Data set [16] in a line: Aqueous solubility of the compound in phosphate buffer at pH 7.4. It counts as physicochemical. The gist of the method:
as §3

The structures appear in SMILES notation. Converted amounts (≈) assume the structure as drawn. Bounds are passed on as bounds.

These results are taken from ChEMBL document CHEMBL3259614, “Design, synthesis, and structure-activity relationship studies of novel fused heterocycles-linked triazoles with good activity and water solubility” (J Med Chem, 2014).

In general, MIC refers to the lowest concentration that inhibits growth of the organism. Read a high MIC as weaker potency. In the case of `C[C@@H](N1CCn2nnc(Br)c2C1)[C@](O)(Cn1cncn1)c1ccc(F)cc1F`, the MIC is no more than 0.0312 µg/mL in data set [1]; 0.0625 µg/mL (≈ 0.138 µM) in data set [2]; 0.125 µg/mL (≈ 0.275 µM) in data set [3]; no more than 0.0625 µg/mL in data set [4]; 0.25 µg/mL (≈ 0.55 µM) in [5]; 8 µg/mL (≈ 17.6 µM) in data set [6]. Also, the minimum inhibitory concentration (MIC) in data set [7] was greater than 32 µg/mL; in data set [8] it was greater than 32 µg/mL; in data set [9] it was greater than 32 µg/mL; in [10], 2 µg/mL (≈ 4.4 µM); in [11], 0.25 µg/mL (≈ 0.55 µM). In addition, the Ratio in data set [12], in [13] and in data set [14] was 16 throughout.
A word on the solubility: it is the concentration that dissolves in the medium under given conditions. In the case of `C[C@@H](N1CCn2nc(-c3ccccc3)nc2C1)[C@](O)(Cn1cncn1)c1ccc(F)cc1F`, the MIC was determined as 0.0625 µg/mL (≈ 0.138 µM) in data set [1]; 0.125 µg/mL (≈ 0.277 µM) in data set [2]; 0.125 µg/mL (≈ 0.277 µM) in data set [3]; 0.125 µg/mL (≈ 0.277 µM) in data set [4]; 0.125 µg/mL (≈ 0.277 µM) in data set [5]; 32 µg/mL (≈ 70.9 µM) in data set [6]. Moreover, the MIC in [7] is greater than 32 µg/mL; in data set [8], greater than 32 µg/mL; in data set [9], greater than 32 µg/mL; in [10], 0.5 µg/mL (≈ 1.11 µM); in data set [11], 0.0625 µg/mL (≈ 0.138 µM). For the same compound, the solubility in [15] worked out at 316 µg/mL (≈ 700 µM); in data set [16], 97 µg/mL (≈ 215 µM). Further, the Ratio in data set [12], in [13] and in data set [14] was 16 throughout.
As for `C[C@@H](N1CCn2nc(-c3cccnc3)nc2C1)[C@](O)(Cn1cncn1)c1ccc(F)cc1F`, the MIC turned out to be 0.0312 µg/mL (≈ 0.0691 µM) in data set [1]; 0.0312 µg/mL (≈ 0.0691 µM) in data set [2]; 0.0312 µg/mL (≈ 0.0691 µM) in [3]; 0.0312 µg/mL (≈ 0.0691 µM) in [4]; 0.0312 µg/mL (≈ 0.0691 µM) in data set [5]; 32 µg/mL (≈ 70.7 µM) in data set [6]. Also, the solubility in [15] was 5900 µg/mL (≈ 13000 µM); in data set [16], 1820 µg/mL (≈ 4010 µM).
With `C[C@@H](N1CCc2nc(-c3ccccc3)sc2C1)[C@](O)(Cn1cncn1)c1ccc(F)cc1F`, the MIC in [1] worked out at 0.5 µg/mL (≈ 1.07 µM); in data set [2], 0.5 µg/mL (≈ 1.07 µM); in data set [3], 0.5 µg/mL (≈ 1.07 µM); in data set [4] it was 0.125 µg/mL (≈ 0.267 µM); in data set [5] it was 0.5 µg/mL (≈ 1.07 µM); in data set [6] it was 16 µg/mL (≈ 34.2 µM). In addition, the solubility stood at 1250 µg/mL (≈ 2670 µM) in [15] and 130 µg/mL (≈ 278 µM) in data set [16].
Take `C[C@@H](N1CCc2nc(-c3cccnc3)sc2C1)[C@](O)(Cn1cncn1)c1ccc(F)cc1F`: the MIC in data set [1] worked out at 0.0312 µg/mL (≈ 0.0667 µM); in data set [2], 0.0312 µg/mL (≈ 0.0667 µM); in data set [3], 0.125 µg/mL (≈ 0.267 µM); in data set [4], 0.0625 µg/mL (≈ 0.133 µM); in data set [5] it was 0.125 µg/mL (≈ 0.267 µM); in data set [6], 2 µg/mL (≈ 4.27 µM). The solubility in data set [15] is 10100 µg/mL (≈ 21500 µM); in data set [16] it was 2360 µg/mL (≈ 5040 µM).
Take `C[C@@H](N1CCc2nc(-c3cncnc3)sc2C1)[C@](O)(Cn1cncn1)c1ccc(F)cc1F`: the MIC in data set [1] came out at 0.0156 µg/mL (≈ 0.0332 µM); in data set [2], 0.0156 µg/mL (≈ 0.0332 µM); in data set [3], 0.0625 µg/mL (≈ 0.133 µM); in data set [4], 0.0625 µg/mL (≈ 0.133 µM); in [5] it was 0.0625 µg/mL (≈ 0.133 µM); in data set [6] it was 1 µg/mL (≈ 2.13 µM). Also, the MIC was greater than 16 µg/mL in data set [7]; 8 µg/mL (≈ 17 µM) in data set [8]; greater than 16 µg/mL in data set [9]; 0.0625 µg/mL (≈ 0.133 µM) in [10]; no more than 0.0312 µg/mL in data set [11]. For the same compound, the solubility was found to be 14700 µg/mL (≈ 31300 µM) in data set [15] and 3090 µg/mL (≈ 6590 µM) in data set [16].
For the compound `C[C@@H](N1CCc2sc(-c3ccc(C#N)nc3)cc2C1)[C@](O)(Cn1cncn1)c1ccc(F)cc1F`, the MIC was 1 µg/mL (≈ 2.03 µM) in data set [1]; 4 µg/mL (≈ 8.12 µM) in data set [2]; 2 µg/mL (≈ 4.06 µM) in data set [3]; 1 µg/mL (≈ 2.03 µM) in [4]; 2 µg/mL (≈ 4.06 µM) in data set [5]; 32 µg/mL (≈ 65 µM) in data set [6].
As for `C[C@@H](N1CCc2sc(-c3ccncc3)cc2C1)[C@](O)(Cn1cncn1)c1ccc(F)cc1F`, the MIC in data set [1] is 1 µg/mL (≈ 2.14 µM); in data set [2] it was 2 µg/mL (≈ 4.28 µM); in data set [3], 4 µg/mL (≈ 8.56 µM); in data set [4] it was 4 µg/mL (≈ 8.56 µM); in data set [5], 8 µg/mL (≈ 17.1 µM); in data set [6], greater than 32 µg/mL.
Take `C[C@@H](N1CCc2sc(-c3cccnc3)cc2C1)[C@](O)(Cn1cncn1)c1ccc(F)cc1F`: the MIC in [1] was 1 µg/mL (≈ 2.14 µM); in [2], 8 µg/mL (≈ 17.1 µM); in data set [3], 4 µg/mL (≈ 8.56 µM); in data set [4] it was 4 µg/mL (≈ 8.56 µM); in data set [5] it was 2 µg/mL (≈ 4.28 µM); in data set [6] it was 32 µg/mL (≈ 68.4 µM).
As to `C[C@@H](N1CCc2cc(Br)sc2C1)[C@](O)(Cn1cncn1)c1ccc(F)cc1F`, the MIC in data set [1] turned out to be 1 µg/mL (≈ 2.13 µM); in data set [2], 0.5 µg/mL (≈ 1.07 µM); in data set [3] it was 2 µg/mL (≈ 4.26 µM); in data set [4] it was 0.5 µg/mL (≈ 1.07 µM); in data set [5] it was 1 µg/mL (≈ 2.13 µM); in data set [6], 32 µg/mL (≈ 68.2 µM).
`C[C@@H](N1CCc2cc(-c3ccncc3)sc2C1)[C@](O)(Cn1cncn1)c1ccc(F)cc1F`: the MIC in [1] stood at 1 µg/mL (≈ 2.14 µM); in [2] it was 4 µg/mL (≈ 8.56 µM); in data set [3], 2 µg/mL (≈ 4.28 µM); in data set [4], 1 µg/mL (≈ 2.14 µM); in data set [5] it was 2 µg/mL (≈ 4.28 µM); in [6], 32 µg/mL (≈ 68.4 µM).
Take `C[C@@H](N1CCc2cc(-c3cccnc3)sc2C1)[C@](O)(Cn1cncn1)c1ccc(F)cc1F`: the MIC in data set [1] worked out at 0.5 µg/mL (≈ 1.07 µM); in [2], 1 µg/mL (≈ 2.14 µM); in data set [3] it was 1 µg/mL (≈ 2.14 µM); in data set [4], 0.5 µg/mL (≈ 1.07 µM); in data set [5], 1 µg/mL (≈ 2.14 µM); in data set [6], 8 µg/mL (≈ 17.1 µM).
